Tested on: Fibroblast
Assay: Multiplex assay against human fibroblast
Type: toxicity, cell-based
Method in brief: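 Hoechst33342, BioTracker Green Microtubule Cytoskeleton Dye, MitoTracker Red and Annexin V Alexa Fluor 680 were added to live cells at seeding, and imaging on a CQ1 microscope at 37°C and 5% CO2 followed compound addition. Gating by CellPathfinder machine learning separated cells into Hoechst high-intensity objects or normal cells, then normal cells into healthy, pyknosed or fragmented nuclei, then pyknosed cells into mitotic or apoptotic. Per cents of healthy-nucleus cells are reported for the tubulin, mitochondrial-mass and membrane-permeability phenotypes.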

[1] = 12 h, 1 µM, compound concentration 1 uM, replicate 1
[2] = 12 h, 1 µM, compound concentration 1 uM, replicate 2
[3] = 12 h, 10 µM, compound concentration 10 uM, replicate 1
[4] = 12 h, 10 µM, compound concentration 10 uM, replicate 2
[5] = 24 h, 1 µM, compound concentration 1 uM, replicate 1
[6] = 24 h, 1 µM, compound concentration 1 uM, replicate 2
[7] = 24 h, 10 µM, compound concentration 10 uM, replicate 1
[8] = 24 h, 10 µM, compound concentration 10 uM, replicate 2

For `Cc1nc(N2CC[C@H](O)C2)ncc1-c1cc(C(F)(F)F)cc2[nH]ncc12`, the “Population Apoptotic (%)” value [1] was 70%, the “Population Fragmented Nuclei (%)” value [1] was 32% and the “Population Healthy Nuclei (%)” value [1] was 49%. The “Population Hoechst High Intensity Objects (%)” value [1] was 12%, the “Population Membrane Permeable-Phenotype (%)” value [1] was 10% and the “Population Mitochondria Different-Phenotype (%)” value [1] was 6%. For the same compound, the “Population Mitotic Cells (%)” value [1] was 29%, the “Population Normal (%)” value [1] was 87% and the “Population Pyknosed Nuclei (%)” value [1] was 18%. For the same compound, the “Population Tubulin-Different-Phenotype (%)” value [1] was 7%, the “Total Cell Count” value [1] was 193 and the “Population Apoptotic (%)” value [2] was 20%. For the same compound, the “Population Fragmented Nuclei (%)” value [2] was 42%, the “Population Healthy Nuclei (%)” value [2] was 33% and the “Population Hoechst High Intensity Objects (%)” value [2] was 40%. For the same compound, the “Population Membrane Permeable-Phenotype (%)” value [2] was 28%, the “Population Mitochondria Different-Phenotype (%)” value [2] was 28% and the “Population Mitotic Cells (%)” value [2] was 80%. The “Population Normal (%)” value [2] was 60%, the “Population Pyknosed Nuclei (%)” value [2] was 23% and the “Population Tubulin-Different-Phenotype (%)” value [2] was 50%. For the same compound, the “Total Cell Count” value [2] was 70, the “Population Apoptotic (%)” value [3] was 66% and the “Population Fragmented Nuclei (%)” value [3] was 24%. The “Population Healthy Nuclei (%)” value [3] was 61%, the “Population Hoechst High Intensity Objects (%)” value [3] was 15% and the “Population Membrane Permeable-Phenotype (%)” value [3] was 3%. The “Population Mitochondria Different-Phenotype (%)” value [3] was 7%, the “Population Mitotic Cells (%)” value [3] was 33% and the “Population Normal (%)” value [3] was 84%. The “Population Pyknosed Nuclei (%)” value [3] was 14%, the “Population Tubulin-Different-Phenotype (%)” value [3] was 4% and the “Total Cell Count” value [3] was 218. For the same compound, the “Population Apoptotic (%)” value [4] was 50%, the “Population Fragmented Nuclei (%)” value [4] was 68% and the “Population Healthy Nuclei (%)” value [4] was 21%. The “Population Hoechst High Intensity Objects (%)” value [4] was 22%, the “Population Membrane Permeable-Phenotype (%)” value [4] was 15% and the “Population Mitochondria Different-Phenotype (%)” value [4] was 15%. For the same compound, the “Population Mitotic Cells (%)” value [4] was 50%, the “Population Normal (%)” value [4] was 77% and the “Population Pyknosed Nuclei (%)” value [4] was 9%. The “Population Tubulin-Different-Phenotype (%)” value [4] was 15%, the “Total Cell Count” value [4] was 79 and the “Population Apoptotic (%)” value [5] was 48%. For the same compound, the “Population Fragmented Nuclei (%)” value [5] was 29%, the “Population Healthy Nuclei (%)” value [5] was 47% and the “Population Hoechst High Intensity Objects (%)” value [5] was 12%. For the same compound, the “Population Membrane Permeable-Phenotype (%)” value [5] was 9%, the “Population Mitochondria Different-Phenotype (%)” value [5] was 9% and the “Population Mitotic Cells (%)” value [5] was 51%. The “Population Normal (%)” value [5] was 87%, the “Population Pyknosed Nuclei (%)” value [5] was 22% and the “Population Tubulin-Different-Phenotype (%)” value [5] was 12%. The “Total Cell Count” value [5] was 183, the “Population Apoptotic (%)” value [6] was 60% and the “Population Fragmented Nuclei (%)” value [6] was 45%. For the same compound, the “Population Healthy Nuclei (%)” value [6] was 30%, the “Population Hoechst High Intensity Objects (%)” value [6] was 35% and the “Population Membrane Permeable-Phenotype (%)” value [6] was 30%. The “Population Mitochondria Different-Phenotype (%)” value [6] was 7%, the “Population Mitotic Cells (%)” value [6] was 40% and the “Population Normal (%)” value [6] was 64%. The “Population Pyknosed Nuclei (%)” value [6] was 23%, the “Population Tubulin-Different-Phenotype (%)” value [6] was 23% and the “Total Cell Count” value [6] was 65. The “Population Apoptotic (%)” value [7] was 65%, the “Population Fragmented Nuclei (%)” value [7] was 22% and the “Population Healthy Nuclei (%)” value [7] was 63%. For the same compound, the “Population Hoechst High Intensity Objects (%)” value [7] was 15%, the “Population Membrane Permeable-Phenotype (%)” value [7] was 7% and the “Population Mitochondria Different-Phenotype (%)” value [7] was 3%. The “Population Mitotic Cells (%)” value [7] was 34%, the “Population Normal (%)” value [7] was 84% and the “Population Pyknosed Nuclei (%)” value [7] was 14%. The “Population Tubulin-Different-Phenotype (%)” value [7] was 3%, the “Total Cell Count” value [7] was 239 and the “Population Apoptotic (%)” value [8] was 83%. For the same compound, the “Population Fragmented Nuclei (%)” value [8] was 67%, the “Population Healthy Nuclei (%)” value [8] was 22% and the “Population Hoechst High Intensity Objects (%)” value [8] was 24%. The “Population Membrane Permeable-Phenotype (%)” value [8] was 38%, the “Population Mitochondria Different-Phenotype (%)” value [8] was 30% and the “Population Mitotic Cells (%)” value [8] was 16%. The “Population Normal (%)” value [8] was 75%, the “Population Pyknosed Nuclei (%)” value [8] was 10% and the “Population Tubulin-Different-Phenotype (%)” value [8] was 46%. The “Total Cell Count” value [8] was 77.
With `C=CC(=O)Nc1ccc2[nH]c(=O)n(C3CCN(Cc4ccc(-c5nc6cc[nH]c(=O)c6cc5-c5ccccc5)cc4)CC3)c2c1` [Borussertib] the “Population Apoptotic (%)” value [1] was 64%, the “Population Fragmented Nuclei (%)” value [1] was 31% and the “Population Healthy Nuclei (%)” value [1] was 51%. The “Population Hoechst High Intensity Objects (%)” value [1] was 13%, the “Population Membrane Permeable-Phenotype (%)” value [1] was 10% and the “Population Mitochondria Different-Phenotype (%)” value [1] was 5%. For the same compound, the “Population Mitotic Cells (%)” value [1] was 36%, the “Population Normal (%)” value [1] was 86% and the “Population Pyknosed Nuclei (%)” value [1] was 17%. For the same compound, the “Population Tubulin-Different-Phenotype (%)” value [1] was 4%, the “Total Cell Count” value [1] was 169 and the “Population Apoptotic (%)” value [2] was 33%. For the same compound, the “Population Fragmented Nuclei (%)” value [2] was 63%, the “Population Healthy Nuclei (%)” value [2] was 31% and the “Population Hoechst High Intensity Objects (%)” value [2] was 30%. The “Population Membrane Permeable-Phenotype (%)” value [2] was 11%, the “Population Mitochondria Different-Phenotype (%)” value [2] was 0% and the “Population Mitotic Cells (%)” value [2] was 66%. For the same compound, the “Population Normal (%)” value [2] was 69%, the “Population Pyknosed Nuclei (%)” value [2] was 5% and the “Population Tubulin-Different-Phenotype (%)” value [2] was 16%. For the same compound, the “Total Cell Count” value [2] was 83, the “Population Apoptotic (%)” value [3] was 60% and the “Population Fragmented Nuclei (%)” value [3] was 27%. The “Population Healthy Nuclei (%)” value [3] was 56%, the “Population Hoechst High Intensity Objects (%)” value [3] was 15% and the “Population Membrane Permeable-Phenotype (%)” value [3] was 6%. For the same compound, the “Population Mitochondria Different-Phenotype (%)” value [3] was 4%, the “Population Mitotic Cells (%)” value [3] was 39% and the “Population Normal (%)” value [3] was 84%. The “Population Pyknosed Nuclei (%)” value [3] was 16%, the “Population Tubulin-Different-Phenotype (%)” value [3] was 27% and the “Total Cell Count” value [3] was 304. For the same compound, the “Population Apoptotic (%)” value [4] was 44%, the “Population Fragmented Nuclei (%)” value [4] was 64% and the “Population Healthy Nuclei (%)” value [4] was 22%. The “Population Hoechst High Intensity Objects (%)” value [4] was 29%, the “Population Membrane Permeable-Phenotype (%)” value [4] was 25% and the “Population Mitochondria Different-Phenotype (%)” value [4] was 18%. For the same compound, the “Population Mitotic Cells (%)” value [4] was 55%, the “Population Normal (%)” value [4] was 71% and the “Population Pyknosed Nuclei (%)” value [4] was 12%. For the same compound, the “Population Tubulin-Different-Phenotype (%)” value [4] was 68%, the “Total Cell Count” value [4] was 100 and the “Population Apoptotic (%)” value [5] was 66%. The “Population Fragmented Nuclei (%)” value [5] was 29%, the “Population Healthy Nuclei (%)” value [5] was 56% and the “Population Hoechst High Intensity Objects (%)” value [5] was 13%. For the same compound, the “Population Membrane Permeable-Phenotype (%)” value [5] was 4%, the “Population Mitochondria Different-Phenotype (%)” value [5] was 2% and the “Population Mitotic Cells (%)” value [5] was 33%. For the same compound, the “Population Normal (%)” value [5] was 86%, the “Population Pyknosed Nuclei (%)” value [5] was 14% and the “Population Tubulin-Different-Phenotype (%)” value [5] was 6%. For the same compound, the “Total Cell Count” value [5] was 170, the “Population Apoptotic (%)” value [6] was 100% and the “Population Fragmented Nuclei (%)” value [6] was 56%. For the same compound, the “Population Healthy Nuclei (%)” value [6] was 41%, the “Population Hoechst High Intensity Objects (%)” value [6] was 32% and the “Population Membrane Permeable-Phenotype (%)” value [6] was 5%. The “Population Mitochondria Different-Phenotype (%)” value [6] was 10%, the “Population Mitotic Cells (%)” value [6] was 0% and the “Population Normal (%)” value [6] was 67%. For the same compound, the “Population Pyknosed Nuclei (%)” value [6] was 2%, the “Population Tubulin-Different-Phenotype (%)” value [6] was 10% and the “Total Cell Count” value [6] was 68. The “Population Apoptotic (%)” value [7] was 55%, the “Population Fragmented Nuclei (%)” value [7] was 30% and the “Population Healthy Nuclei (%)” value [7] was 56%. The “Population Hoechst High Intensity Objects (%)” value [7] was 23%, the “Population Membrane Permeable-Phenotype (%)” value [7] was 2% and the “Population Mitochondria Different-Phenotype (%)” value [7] was 2%. For the same compound, the “Population Mitotic Cells (%)” value [7] was 44%, the “Population Normal (%)” value [7] was 76% and the “Population Pyknosed Nuclei (%)” value [7] was 13%. The “Population Tubulin-Different-Phenotype (%)” value [7] was 22%, the “Total Cell Count” value [7] was 347 and the “Population Apoptotic (%)” value [8] was 33%. The “Population Fragmented Nuclei (%)” value [8] was 55%, the “Population Healthy Nuclei (%)” value [8] was 39% and the “Population Hoechst High Intensity Objects (%)” value [8] was 40%. The “Population Membrane Permeable-Phenotype (%)” value [8] was 4%, the “Population Mitochondria Different-Phenotype (%)” value [8] was 8% and the “Population Mitotic Cells (%)” value [8] was 66%. The “Population Normal (%)” value [8] was 59%, the “Population Pyknosed Nuclei (%)” value [8] was 5% and the “Population Tubulin-Different-Phenotype (%)” value [8] was 43%. For the same compound, the “Total Cell Count” value [8] was 97.

— ChEMBL document CHEMBL4689842, “EUbOPEN Chemogenomics Library wave 1” (2021)
